From PubChem BioAssay AID623913 (Johns Hopkins Ion Channel Center, 2012)
The source made the active and inactive calls.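 Rule for the calls: active = KCNQ2 potassium channel blocked by over 30% at some tested dose, with a dose response curve fitted; inactive = no blocking at any dose, or no fitted curve.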

Each molecule was assayed against Potassium voltage-gated channel subfamily KQT member 2 (Rattus norvegicus) (UniProt O88943) (assay: KCNQ2 channel inhibition, SAR follow-up, selectivity assay for KCNK9 inhibitor project, cell-based, FluxOR thallium flux, concentration-response, set 4 (AID 623913)). Details: KCNQ2 cells, FluxOR thallium flux fluorescence.
Summary of the method: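 Material: KCNQ2-expressing CHO cells | Probe or stimulus: K+/Tl+ stimulus buffer (5x stock K2SO4 plus Tl2SO4) | Incubation: FluxOR dye loading 90 min, compound exposure 20 min, both room temperature | Signal: FluxOR thallium flux fluorescence, kinetic read | Benchmarks: XE-991 control | Replicates: at least duplicate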

Chain of Potassium voltage-gated channel subfamily KQT member 2 (Rattus norvegicus) (O88943 whole entry, looked up): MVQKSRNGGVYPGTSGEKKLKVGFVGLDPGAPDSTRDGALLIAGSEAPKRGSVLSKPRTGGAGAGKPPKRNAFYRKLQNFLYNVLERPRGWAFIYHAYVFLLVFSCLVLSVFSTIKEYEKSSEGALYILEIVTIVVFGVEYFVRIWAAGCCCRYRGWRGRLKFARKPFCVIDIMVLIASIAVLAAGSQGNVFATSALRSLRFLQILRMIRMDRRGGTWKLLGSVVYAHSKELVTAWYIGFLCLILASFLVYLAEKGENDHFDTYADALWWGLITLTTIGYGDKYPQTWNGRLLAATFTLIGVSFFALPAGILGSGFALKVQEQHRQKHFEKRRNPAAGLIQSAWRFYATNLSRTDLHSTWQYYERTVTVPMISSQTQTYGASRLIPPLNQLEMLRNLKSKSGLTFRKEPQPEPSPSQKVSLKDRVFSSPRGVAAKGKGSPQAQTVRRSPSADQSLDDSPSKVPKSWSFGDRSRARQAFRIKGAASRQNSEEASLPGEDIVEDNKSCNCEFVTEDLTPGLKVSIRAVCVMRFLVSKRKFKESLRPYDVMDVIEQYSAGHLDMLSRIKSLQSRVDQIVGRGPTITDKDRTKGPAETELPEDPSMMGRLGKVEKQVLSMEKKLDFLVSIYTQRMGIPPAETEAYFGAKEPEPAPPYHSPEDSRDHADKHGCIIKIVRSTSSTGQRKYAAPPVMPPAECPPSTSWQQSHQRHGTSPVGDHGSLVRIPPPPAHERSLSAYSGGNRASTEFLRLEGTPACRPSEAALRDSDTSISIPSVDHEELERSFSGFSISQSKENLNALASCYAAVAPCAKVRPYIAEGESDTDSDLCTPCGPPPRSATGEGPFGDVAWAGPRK

SMILES | IC50
COc1ccc(C(=O)CCSc2nnc(-c3ccco3)n2C(C)C2CC3CCC2C3)cc1OC (stereo not given) | 11.1 µM

Same assay, conditions: KCNQ2 cells, FluxOR thallium flux fluorescence; at 30 µM (top of the series)

SMILES | thallium flux ratio, lower = inhibition
C[C@H](C1CCCCC1)n1c(-c2ccsc2)n[nH]c1=S | inactive
CC(C1CC2CCC1C2)n1c(SCC(=O)N2CCN(C)CC2)nnc1-c1ccco1 (stereo not given) | inactive
C[C@@H]([C@@H]1CC2CC[C@H]1C2)n1c(-c2ccsc2)n[nH]c1=S | inactive
C[C@@H]([C@@H]1CC2CC[C@H]1C2)n1c(-c2ccco2)n[nH]c1=S | inactive
COc1cccc(-c2n[nH]c(=S)n2[C@H](C)[C@@H]2CC3CC[C@H]2C3)c1 | inactive
CC(C1CC2CCC1C2)n1c(N)nnc1-c1ccco1 (stereo not given) | inactive
CC(C1CC2CCC1C2)n1c(SCCc2cccc(O)c2)nnc1-c1ccco1 (stereo not given) | inactive
COc1cccc(CCSc2nnc(-c3ccco3)n2C(C)C2CC3CCC2C3)c1 (stereo not given) | inactive
C[C@H]([C@@H]1CC2CC[C@H]1C2)n1c(-c2ccco2)n[nH]c1=S | inactive
CC(C1CC2CCC1C2)n1c(-c2ccco2)nn(CCc2ccncc2)c1=S (stereo not given) | inactive
C[C@H](C1CCCCC1)n1c(-c2ccccc2F)n[nH]c1=S | inactive
COc1ccc(CC(=O)NCc2ccccc2-c2ccccc2C(=O)NCc2ccc(F)cc2F)cc1 | inactive
C[C@H]([C@@H]1CC2CC[C@H]1C2)n1c(-c2ccccc2F)n[nH]c1=S | inactive
COc1ccc(CSc2nnc(-c3ccco3)n2C(C)C2CC3CCC2C3)cc1OC (stereo not given) | inactive
C[C@H]([C@@H]1CC2CC[C@H]1C2)n1c(-c2ccsc2)n[nH]c1=S | inactive
CC([C@@H]1CC2CC[C@H]1C2)n1c(-c2ccsc2)n[nH]c1=S (stereo not given in full) | inactive
CC(C1CC2CCC1C2)n1c(SCCc2ccccn2)nnc1-c1ccco1 (stereo not given) | inactive
COc1cccc(-c2n[nH]c(=S)n2[C@H](C)C2CCCCC2)c1 | inactive
CC(C1CCN(C)CC1)n1c(-c2ccco2)n[nH]c1=S (stereo not given) | inactive
COc1ccc(NC(=O)CSc2nnc(-c3ccco3)n2C(C)C2CC3CCC2C3)cc1OC (stereo not given) | inactive
CCCC(=O)C1CCN(c2ncnc3c2CN(C(=O)c2ccc(-c4ccccc4)cc2)CC3)CC1 | inactive
CC(C1C[C@H]2CCC1C2)n1c(-c2ccsc2)n[nH]c1=S (stereo not given in full) | inactive
COc1cccc(-c2nnc(SSc3nnc(-c4cccc(OC)c4)n3C(C)C3CC4CCC3C4)n2C(C)C2CC3CCC2C3)c1 (stereo not given) | inactive
CC(C1CC2CCC1C2)n1c(SCCN2CCOCC2)nnc1-c1ccco1 (stereo not given) | inactive
